Compound activity: PubChem BioAssay, several laboratories
STAT3 inh-1 – reduces IL-6 driven STAT3 reporter signal; inhibition, % at 5.5 µM; actives 0.89% (n = 190,000); AID 862; U3A cells, IL-6 STAT3-luciferase reporter, luminescence; host cell line lacks STAT1;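 active = inhibition above the mean inhibition across all screened compounds plus 3 SD, cut at about 44% in these data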;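 note: 0% = DMSO only wells and 100% = 100 µM nifuroxazide control wells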
PPC-1+TRAIL kill – kills PPC-1 cancer cells in the presence of TRAIL; AID 1443; PPC-1 cells + TRAIL, ATPLite viability luminescence; cell killing (% activity), % at 4 µM or 5 µM; actives 0.41% (n = 220,000);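 active = cell killing above 50% in the first pass at 4 µM, then a duplicate retest at 5 µM averaging 50% or more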;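 note: plate controls were cells with TRAIL plus DMSO for no effect and medium-only wells lacking cells for full effect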
Platelet DG rel – modulates dense granule release in human platelets; inhibition, %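 (compounds screened at 7.5 µM in platelet-rich plasma)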; actives 0.22% (n = 300,000); human platelet-rich plasma, SFLLRN dense granule ATP release, luminescence;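 active = mean replicate score, as percent of positive control, at or above 50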
Hep lipid drop – modulators of hepatic lipid droplet formation. AML12 mouse hepatocytes, oleate lipid droplets, BODIPY imaging. AID 1656. inhibition, % at 6.5 µM. actives 0.4% (n = 240,000);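 active = lipid droplet intensity inhibited by at least 50%, with more than 500 cells counted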
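Assay system: AML12 mouse liver cells | Compound: 6.5 µM single-point dosing | Schedule: Overnight exposure | Technique: Fluorescence imaging, 20x objective, two fields per well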
STAT1 inh – STAT1 signaling inhibition; NIH 3T3 STAT1-luciferase reporter, IFN-gamma, luminescence; inhibition, % at 5.5 µM; actives 0.35% (n = 200,000); AID 920;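 active = inhibition above a set limit, the mean inhibition across all tested compounds plus 3 SD, cut at about 34% in these data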;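 note: 0% = IFN-gamma with DMSO and 100% = IFN-gamma with 300 µM nifuroxazide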
H9c2 TAG inh – reduces triacylglycerol accumulation in H9c2 cells; Nile Red lipid (TAG) fluorescence; cells loaded with 200 µM oleic acid; inhibition, % at 12.5 µM; actives 0.66% (n = 230,000);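 active = pattern-corrected inhibition of lipid staining of at least 50% with the nuclear-stain viability signal not falling by more than 50%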;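 note: 0% = DMSO wells and 100% = triacsin C control wells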
STAT3 inh-2 – confirmation of STAT3 signaling inhibitors | shares compounds with STAT3 inh-1 | U3A cells, IL-6 STAT3 luciferase reporter, luminescence; cell line lacks STAT1 | inhibition, % at 5.7 µM | actives 45% (n = 1,200) | AID 1265;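 active = inhibition above the hit cutoff computed for the primary STAT3 screen, cut at about 44% in these data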;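 note: 0% = IL-6 plus DMSO and 100% = IL-6 plus nifuroxazide control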
NFkB inh 2 – NF-kappaB inhibition in STAT3 inhibitor counter-screen | HEK293T NF-kB luciferase reporter, TNF-alpha induced | shares compounds with STAT3 inh-1 | actives 36% (n = 1,200) | inhibition, % at 5.7 µM;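 active = inhibition above the mean of solvent-only control wells plus 3 SD, cutoff set per campaign, cut at about 13% in these data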;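 note: 0% = TNF-alpha with DMSO and 100% = TNF-alpha with MG high control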
STAT1 inh STAT3c – counter-screen for STAT3 inhibitors: STAT1 inhibition. actives 27% (n = 1,200). shares compounds with STAT3 inh-1. inhibition, % at 5.7 µM. NIH 3T3 STAT1-luciferase reporter, IFN-gamma induced, luminescence;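 active = inhibition above the mean plus 3 SD of solvent-only control wells, limit set per screening run, cut at about 16% in these data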;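 note: 0% = DMSO with IFN-gamma and 100% = nifuroxazide control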
* = called active by the depositor; i = inactive; . = no result given. Rows were chosen to be rich in hits. Some 1.5% of all compounds tested hit in one or more screens of this group.

SMILES	STAT3 inh-1	PPC-1+TRAIL kill	Platelet DG rel	Hep lipid drop	STAT1 inh	H9c2 TAG inh	STAT3 inh-2	NFkB inh 2	STAT1 inh STAT3c
Clc1ccc(-c2cn3nc4c(nc3n2)CCCC4)cc1	51.3*	3.8	-6.7	-3.0	-14.1	-1.8	42.2	-11.5	-77.9
CN(C)c1ccc(/C=c2\sc3n(c2=O)CCCN=3)cc1	63.9*	28.7	9.7	-1.2	-54.7	-0.1	10.6	-20.5	-179.0
O=C(Nc1ccccc1)Nc1ncc([N+](=O)[O-])s1	54.4*	24.5	27.4	-42.8	32.7	-15.8	3.3	-32.5	-99.2
O=C(Nc1ccc(CN2CCOCC2)cc1)c1ccc(Cl)cc1	.	.	.	14.6	.	.	.	.	.
O=C(Nc1ccc(Oc2ccccc2)cc1)C1CCN(c2c3c(nc4ncnn24)CCC3)CC1	52.2*	-4.6	-3.7	.	21.5	1.2	47.2*	-3.6	10.9
Clc1ccc2nc(-c3ccc(Br)s3)cn2c1	58.5*	40.4	1.9	2.3	4.7	1.6	-30.6	-33.6	-140.0
Cc1ccc(Cn2ncc3c(N4CCN(c5ccc(C)cc5)CC4)ncnc32)cc1	68.9*	14.8	-1.2	.	4.8	4.3	63.0*	20.1*	7.5
CCOc1ccc(NS(=O)(=O)c2ccc(C(=O)N3CCCC3)cc2)cc1	.	.	0.6	.	.	34.0	.	.	.
O=C(C(Cl)Cl)N1c2ccccc2OCC1c1ccccc1 (stereo unspecified)	50.2*	22.9	4.0	-91.7	-19.8	.	33.2	9.0	-1.8
O=C(c1ccc(Cl)cc1)N1CCCCC(Sc2nnc(-c3ccc4c(c3)OCO4)o2)C1=O (stereo unspecified)	98.3*	47.7	8.0	-3.4	14.2	-3.5	85.1*	69.7*	39.6*
CC(C)COC(=O)c1ccc2c(c1O)C(=O)c1ccccc1C2=O	46.4*	35.6	10.5	16.7	-30.3	11.2	15.9	-27.1	-95.2
CCOC(=O)C1(C)CCCCCN1C(=O)c1ccc(OC)cc1 (stereo unspecified)	.	.	.	.	.	2.4	.	.	.
Cc1cc(/C=N/NC(=O)c2cccc(N(C)C)c2)c(C)n1-c1cc(C(=O)O)cc(C(=O)O)c1	3.7	1.8	0.8	20.5	-16.1	-5.5	.	.	.
O=C(C[C@H]1C[C@H](C(=O)N2CCCCC2)[C@@]2(CCc3ccccc3)c3[nH]c4ccc(Cl)cc4c3CCN2C1=O)NCc1ccco1	.	.	.	.	.	34.6	.	.	.
c1ccc(CNc2nc(NCc3ccco3)nc(N3CCOCC3)n2)cc1	0.4	-11.2	6.4	1.6	8.4	1.8	.	.	.
O=C(N/N=C/c1cccc2nccnc12)c1ccccc1O	.	20.2	0.6	27.4	.	23.8	.	.	.
COC(=O)c1ccc(NC(=O)c2ccc(CN3CCOCC3)cc2)cc1	54.1*	23.2	1.3	10.2	0.5	.	39.5	1.1	-5.4
COc1ccccc1N1CCN(C(=O)CSc2nnc3n2C(C)(C)Cc2ccccc2-3)CC1	56.8*	3.0	5.5	.	20.0	.	52.6*	14.1*	18.7*
CCCc1cc(-c2nc(N)ncc2-c2csc(C)n2)c(O)cc1OC	4.8	18.0	14.1	6.4	-3.5	.	.	.	.
O=C(Nc1cc(S(=O)(=O)N2CCCCC2)ccc1Cl)c1ccccc1NS(=O)(=O)c1ccc(F)cc1	51.4*	24.5	9.1	-70.2	25.9	.	36.1	18.4*	29.5*
C#Cc1cccc(Nc2nc(NCc3ccccc3OC)nc3ccsc23)c1	.	.	.	.	.	-9.3	.	.	.
Cc1cc(C(=O)N2CCC2(C)C(=O)NCC(C)(C)C)nn1C (stereo unspecified)	.	.	.	.	.	17.3	.	.	.
CN(C)c1ccc(C=Nc2ccccc2C(N)=O)cc1	45.4*	79.9*	.	.	-38.1	.	31.1	8.6	-44.5
O=C1CC(c2ccc3c(c2)OCO3)Sc2nc3ccccc3n21 (stereo unspecified)	52.5*	-7.6	-0.6	.	-21.8	.	17.1	-8.0	-83.8
CCCCc1ccc(-c2ccc(C)cc2O)nc1	51.0*	33.7	-4.7	.	-59.7	-2.5	16.7	-36.7	-113.0
SMILES	STAT3 inh-1	PPC-1+TRAIL kill	Platelet DG rel	Hep lipid drop	STAT1 inh	H9c2 TAG inh	STAT3 inh-2	NFkB inh 2	STAT1 inh STAT3c
Cc1cccc(C#CC2=CC(=O)CC(C)(C)C2)c1	.	.	.	.	.	0.4	.	.	.
O=C(CSc1nnc(-c2ccc(O)cc2)o1)Nc1ccccc1	.	.	-3.4	-0.9	.	.	.	.	.
COC1OC(O)C(NC(=O)C(F)(F)F)CC1O (stereo unspecified)	.	.	.	.	.	-6.4	.	.	.
Cc1cc(NC(=O)Cc2ccccc2)c2ccccc2n1	71.7*	14.0	3.4	-42.9	32.3	-29.2	69.1*	22.2*	25.0*
CN(c1ccccc1)S(=O)(=O)c1ccc(NC(=O)CC(=O)c2ccccc2)cc1	.	.	.	.	.	4.1	.	.	.
CCOC(=O)c1c(CN2CCN(C)CC2)n(-c2ccccc2)c2cc(Br)c(O)cc12	.	-11.6	18.8	25.7	.	10.8	.	.	.
COc1ccc(NC(=O)c2noc3c2CCC3)cc1	9.7	-5.9	19.3	1.0	-41.8	2.4	.	.	.
CCOc1ccccc1Nc1nnc(SCC(=O)NC(=O)c2cccn2C)s1	-6.6	6.4	2.1	-0.9	4.1	8.9	.	.	.
CSc1ccc(CN2CCC2(C)C(=O)Nc2cccc(Oc3ccccc3)c2)cc1 (stereo unspecified)	.	.	.	.	.	-14.9	.	.	.
CCOc1cccc(C(=O)Nc2nnc(-c3ccco3)s2)c1	47.2*	28.6	.	.	-26.8	-15.4	7.1	-15.1	-61.4
CC(C)C(NC(=O)c1ccc(C(C)(C)C)cc1)C(=O)Nc1cccc(S(N)(=O)=O)c1 (stereo unspecified)	43.9*	16.7	11.3	0.3	-11.7	-5.2	10.1	-1.8	-3.4
CCN(CC)c1nc(C=Cc2ccc(N(C)C)cc2)c2nccnc2n1	.	.	.	.	.	i	.	.	.
CCCCCn1ccc(=N)cc1	29.0	35.7	3.1	.	13.8	-43.3	.	.	.
O=C(/C=C/c1ccc(Cl)cc1)Nc1nccs1	43.6*	20.5	7.5	3.5	-10.0	10.0	2.1	-26.3	-163.5
O=C(CCl)Nc1cc(-c2ccccc2)nn1-c1ccccc1	47.7*	4.0	1.2	-16.1	10.6	-12.0	28.8	-6.8	-23.8
O=C(Cc1cccc(NC(=O)C2CCCN(C(=O)C3CCCCC3)C2)c1)Nc1ccc(C(=O)N2CCCCC2)cc1 (stereo unspecified)	.	.	.	.	.	16.2	.	.	.
CCCCNC(=O)C1(C)CCCCN1Cc1ccc(OCc2ccccc2)cc1 (stereo unspecified)	.	.	.	.	.	-13.5	.	.	.
CCOC(=O)C1C(C(=O)OCC)C(C)(C)C1N(C)C (stereo unspecified)	.	.	.	.	.	7.7	.	.	.
CN(C)c1ccc(C(=S)Nc2ccccc2)cc1	57.2*	34.6	2.0	-3.0	-43.9	.	23.2	-36.8	-108.6
Cc1nn2cc(-c3ccccc3)nc2s1	52.2*	21.4	-27.3	.	-48.6	.	11.9	-32.1	-97.8
